The values that follow come from the array DNA melting data of Ke et al. (doi:10.1101/2024.01.08.574731).

Data set [1] can be described thus: melting temperature; fluorescence melt of hairpins on a sequencing array, two-state fit, raised by 9.35 °C to match UV melts. Particulars: sodium 0.088 M. In outline:
(§1)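 Hairpins were imaged by Cy3 fluorescence on a sequenced MiSeq flow cell with annealed Cy3 and quencher oligos, in 50 mM Na-HEPES pH 8.0, 25 mM NaCl, in 2.5 °C steps up to 60 °C. Bootstrapped two-state fits of normalised signals gave melting temperature and folding enthalpy. Four replicates were combined by inverse variance, and fitted temperatures were raised by 9.35 °C to match UV melts.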

Data set [2] in a line: folding enthalpy; higher = less favourable; fluorescence melt of hairpins on a sequencing array, two-state fit. Particulars: sodium 0.088 M. In outline:
as §1

In the case of GGGTGAGGAAACTCGCTC (.(.(((....))).).), the Tm in data set [1] turned out to be 38.1 °C. The folding enthalpy in data set [2] is -90.6 kJ/mol.
For the sequence GGGTGCGAAAGCAAACCC ((((((....)))..))), in data set [1], the Tm amounted to 55.9 °C. Besides, the folding enthalpy in data set [2] is -123 kJ/mol.
As for GGGTGCGAAAGCAAGCCC ((((((....)))..))), the Tm in data set [1] amounted to 53.8 °C. Moreover, the folding enthalpy in data set [2] is -96.7 kJ/mol.
With GGGTGCGGAAACGCGCTC (.(.(((....))).).), the Tm in data set [1] was determined as 57.2 °C. For the same sequence, the folding enthalpy in data set [2] is -69 kJ/mol.
Consider GGGTGCTCGAAAGAGCCC (((..(((....)))))), for which the Tm in data set [1] is 52.6 °C. The folding enthalpy in data set [2] was -73.9 kJ/mol.
For GGGTGGACGAAAGTCCCC (((..(((....)))))) the same measures were 49.7 °C and -51.7 kJ/mol.
For the sequence GGGTGGGGAAACCCACTC (.(((((....))))).), the Tm in data set [1] came to 53 °C. Besides, the folding enthalpy in data set [2] is -70 kJ/mol.
For GGGTGGGGAAACCCGCTC (.(.(((....))).).), in data set [1], the Tm worked out at 49.1 °C. Moreover, the folding enthalpy in data set [2] is -74.1 kJ/mol.
Take GGGTGGGGAAACCCGTCC ((..(((....)))..)): the Tm in data set [1] is 48.8 °C. In addition, the folding enthalpy in data set [2] was -79.6 kJ/mol.
With GGGTGTCGAAAGACCCC (((.(((....)))))), in data set [1], the Tm is 56.4 °C. Further, in data set [2], the folding enthalpy was -149 kJ/mol.
Consider GGGTGTCGAAAGACCCCC (((.(((....))).))), for which, in data set [1], the Tm worked out at 56.4 °C. In data set [2], the folding enthalpy was -101 kJ/mol.
Turning to GGGTGTCGAAAGACTCCC (((.(((....))).))), the Tm in data set [1] was determined as 58.3 °C. The folding enthalpy in data set [2] is -177 kJ/mol.
Turning to GGGTGTGGAAACACGTCC ((..(((....)))..)), in data set [1], the Tm was determined as 40.1 °C. The folding enthalpy in data set [2] was -57 kJ/mol.
Take GGGTTACCGAAAGGTCCC (((..(((....)))))): the Tm in data set [1] is 41 °C. The folding enthalpy in data set [2] is -81.1 kJ/mol.
As for GGGTTAGGAAACCAACCC (((((.(....).))))), in data set [1], the Tm is 45.6 °C. Further, in data set [2], the folding enthalpy was -142 kJ/mol.
For GGGTTAGGAAACTAGCCC (((.(((....))).))), in that order: 49 °C and -102 kJ/mol.
Regarding GGGTTCGAAAGAAACCC ((((((....))).))), the Tm in data set [1] was 54.4 °C. Besides, the folding enthalpy in data set [2] is -145 kJ/mol.
In the case of GGGTTCGAAAGAAGACCC ((((((....)))..))), the Tm in data set [1] was determined as 41.8 °C. In data set [2], the folding enthalpy is -88.8 kJ/mol.
GGGTTCGGAAACAAACCC (((((.(....).))))): in data set [1], the Tm came out at 43 °C. For the same sequence, the folding enthalpy in data set [2] is -125 kJ/mol.
As to GGGTTGAAAAACCC (((((....))))), the Tm in data set [1] came out at 55.5 °C. For the same sequence, the folding enthalpy in data set [2] is -123 kJ/mol.
For the sequence GGGTTGACGAAAGTCCCC (((..(((....)))))), in data set [1], the Tm is 42.5 °C. For the same sequence, in data set [2], the folding enthalpy was -86 kJ/mol.
Take GGGTTGCGAAAGCATCCC (((.(((....))).))): the Tm in data set [1] worked out at 59.1 °C. Also, the folding enthalpy in data set [2] was -143 kJ/mol.
As for GGGTTGGGAAACCAACTC (.(((((....))))).), the Tm in data set [1] stood at 49.7 °C. In addition, the folding enthalpy in data set [2] was -91.5 kJ/mol.
For GGGTTGGGAAACCAGCCC (((.(((....))).))) the same measures were 56 °C and -195 kJ/mol.
For GGGTTGGGAAACCGATCC ((.(.((....)).).)) the same measures were 40.3 °C and -68.2 kJ/mol.
Take GGGTTTCCGAAAGGACCC (((..(((....)))))): the Tm in data set [1] is 40.6 °C. Further, the folding enthalpy in data set [2] is -80.6 kJ/mol.
With GGGTTTTCGAAAGAACCC (((..(((....)))))), the Tm in data set [1] was found to be 43.6 °C. Besides, in data set [2], the folding enthalpy was -133 kJ/mol.
As for GGTAAACCGAAAGGTACC (((..(((....)))))), the Tm in data set [1] was determined as 40.1 °C. Also, the folding enthalpy in data set [2] was -84.6 kJ/mol.
Consider GGTAAACGAAAGTTCACC (((.(((....))).))), for which the Tm in data set [1] was 40.4 °C. For the same sequence, the folding enthalpy in data set [2] was -120 kJ/mol.
GGTAAACGAAAGTTGACC (((.(((....))).))): the Tm in data set [1] worked out at 49.4 °C. Further, the folding enthalpy in data set [2] is -152 kJ/mol.
On to GGTAACACGAAAGTGACC (((..(((....)))))), for which the Tm in data set [1] stood at 37.1 °C. In addition, the folding enthalpy in data set [2] is -71.4 kJ/mol.
For GGTAACGAAAGTTAGACC ((((((....)))..))) the same measures were 33.6 °C and -54.3 kJ/mol.
On to GGTAACGAAAGTTCGACC ((((((....)))..))), for which the Tm in data set [1] amounted to 28 °C. Moreover, in data set [2], the folding enthalpy was -66.8 kJ/mol.
As for GGTAACGAAAGTTGCACC ((((((....)))..))), in data set [1], the Tm amounted to 35.1 °C. The folding enthalpy in data set [2] is -58.9 kJ/mol.
Turning to GGTAAGACGAAAGTCACC (((..(((....)))))), the Tm in data set [1] came out at 39.3 °C. In data set [2], the folding enthalpy was -67.8 kJ/mol.
For GGTAAGCGAAAGCTAACC (((.(((....))).))), the Tm in data set [1] turned out to be 50.1 °C. In addition, in data set [2], the folding enthalpy was -140 kJ/mol.
In the case of GGTAAGCGAAAGCTCACC (((.(((....))).))), the Tm in data set [1] is 46.9 °C. In addition, the folding enthalpy in data set [2] was -107 kJ/mol.
For GGTAAGGAAACTTACC ((((((....)))))) the same measures were 50.3 °C and -135 kJ/mol.
For GGTAAGGGAAACCTTACC (((((((....))))))), the Tm in data set [1] came out at 57.5 °C. The folding enthalpy in data set [2] was -193 kJ/mol.
GGTAAGGGAAACCTTGCC ((.((((....)))).)): the Tm in data set [1] was found to be 48.3 °C. Also, in data set [2], the folding enthalpy was -124 kJ/mol.
For GGTAATCCGAAAGGAACC (((..(((....)))))) the same measures were 26 °C and -82.6 kJ/mol.
Take GGTAATGAAAATTACC ((((((....)))))): the Tm in data set [1] is 48.4 °C. The folding enthalpy in data set [2] is -135 kJ/mol.
Regarding GGTAATGCGAAAGCAACC (((..(((....)))))), the Tm in data set [1] worked out at 31.6 °C. Besides, the folding enthalpy in data set [2] was -46.9 kJ/mol.
With GGTACACCGAAAGGTACC (((..(((....)))))), the Tm in data set [1] worked out at 41.1 °C. The folding enthalpy in data set [2] is -85.7 kJ/mol.
For the sequence GGTACACGAAAGTGACC (((.(((....)))))), in data set [1], the Tm stood at 46.4 °C. Moreover, the folding enthalpy in data set [2] is -76.9 kJ/mol.
As to GGTACAGGAAACTGTATC (.(((((....))))).), the Tm in data set [1] amounted to 43.4 °C. For the same sequence, the folding enthalpy in data set [2] is -120 kJ/mol.
With GGTACCGAAAGGTGCACC ((((((....)))..))), in data set [1], the Tm came out at 40.3 °C. For the same sequence, the folding enthalpy in data set [2] is -58.2 kJ/mol.
For GGTACCGAAAGGTGTACC ((((((....)))..))) the same measures were 46.6 °C and -94 kJ/mol.
For GGTACCGAAAGGTTGACC ((((((....)))..))), in that order: 36 °C and -70.9 kJ/mol.
As to GGTACGGCGAAAGCCACC (((..(((....)))))), the Tm in data set [1] turned out to be 38.1 °C. In addition, the folding enthalpy in data set [2] is -44.3 kJ/mol.
Turning to GGTACTCGAAAGAGACC (((.(((....)))))), in data set [1], the Tm amounted to 43.1 °C. Moreover, the folding enthalpy in data set [2] is -98.9 kJ/mol.
For GGTACTGGAAACAATACC ((((.((....)).)))), in that order: 26.7 °C and -50.1 kJ/mol.
On to GGTACTGGAAACAGTGCC ((.((((....)))).)), for which the Tm in data set [1] stood at 54.9 °C. In addition, the folding enthalpy in data set [2] is -175 kJ/mol.
In the case of GGTAGCCGAAAGGCCACC (((.(((....))).))), in data set [1], the Tm stood at 52.2 °C. The folding enthalpy in data set [2] was -81.4 kJ/mol.
On to GGTAGCGAAAGCTTTACC ((((((....)))..))), for which the Tm in data set [1] came out at 34.4 °C. Also, the folding enthalpy in data set [2] is -65.7 kJ/mol.
